Measurements: the M2OR odorant receptor database

What was measured:
Details in all cases: stereoisomer not certain
OR8J3 E4V = test system: OR8J3 E4V
How it was run: (§1)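 Assay methods differ from source to source, frequently being transient luciferase assays in mammalian cell lines. For each receptor–molecule pair, the label responsive (active) applies when the original authors judged the measured signal statistically different from baseline, and non-responsive (inactive) applies otherwise.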

OR8K1 (Homo sapiens) = OR8K1 (Homo sapiens) (UniProt Q8NGG5)
OR8K1 (Homo sapiens), sequence (Q8NGG5 whole entry): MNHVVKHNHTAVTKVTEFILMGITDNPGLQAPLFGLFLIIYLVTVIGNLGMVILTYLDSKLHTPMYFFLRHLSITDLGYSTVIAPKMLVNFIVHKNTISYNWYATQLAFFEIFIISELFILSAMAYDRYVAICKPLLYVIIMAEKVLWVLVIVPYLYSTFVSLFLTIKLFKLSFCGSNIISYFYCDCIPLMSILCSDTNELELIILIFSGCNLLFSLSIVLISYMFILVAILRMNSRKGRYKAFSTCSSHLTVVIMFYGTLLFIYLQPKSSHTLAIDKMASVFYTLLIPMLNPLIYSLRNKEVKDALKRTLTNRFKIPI
How it was run: as §1

OR8K3 (Homo sapiens) = OR8K3 (Homo sapiens) (UniProt Q8NH51)
OR8K3 (Homo sapiens), sequence (Q8NH51 whole entry): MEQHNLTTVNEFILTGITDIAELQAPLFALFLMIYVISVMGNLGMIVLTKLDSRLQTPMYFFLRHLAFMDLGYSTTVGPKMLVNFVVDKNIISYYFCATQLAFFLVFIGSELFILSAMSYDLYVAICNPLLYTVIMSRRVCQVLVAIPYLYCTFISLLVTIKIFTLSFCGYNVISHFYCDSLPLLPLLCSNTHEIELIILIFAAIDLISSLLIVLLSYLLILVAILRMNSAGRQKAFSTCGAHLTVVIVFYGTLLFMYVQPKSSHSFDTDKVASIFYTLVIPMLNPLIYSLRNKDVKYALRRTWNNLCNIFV
How it was run: as §1

OR8K5 (Homo sapiens) = OR8K5 (Homo sapiens) (UniProt Q8NH50)
OR8K5 (Homo sapiens), sequence (Q8NH50 whole entry): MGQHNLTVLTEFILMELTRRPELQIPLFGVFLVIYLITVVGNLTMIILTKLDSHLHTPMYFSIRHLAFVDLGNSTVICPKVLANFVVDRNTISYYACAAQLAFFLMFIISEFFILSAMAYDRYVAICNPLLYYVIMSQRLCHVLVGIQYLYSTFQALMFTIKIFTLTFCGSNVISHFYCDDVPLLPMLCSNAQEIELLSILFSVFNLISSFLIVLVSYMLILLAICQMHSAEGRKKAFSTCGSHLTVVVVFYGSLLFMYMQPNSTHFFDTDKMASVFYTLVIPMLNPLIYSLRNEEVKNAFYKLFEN
How it was run: as §1

OR8S1 (Homo sapiens) = OR8S1 (Homo sapiens) (UniProt Q8NH09)
OR8S1 (Homo sapiens), sequence (Q8NH09 whole entry): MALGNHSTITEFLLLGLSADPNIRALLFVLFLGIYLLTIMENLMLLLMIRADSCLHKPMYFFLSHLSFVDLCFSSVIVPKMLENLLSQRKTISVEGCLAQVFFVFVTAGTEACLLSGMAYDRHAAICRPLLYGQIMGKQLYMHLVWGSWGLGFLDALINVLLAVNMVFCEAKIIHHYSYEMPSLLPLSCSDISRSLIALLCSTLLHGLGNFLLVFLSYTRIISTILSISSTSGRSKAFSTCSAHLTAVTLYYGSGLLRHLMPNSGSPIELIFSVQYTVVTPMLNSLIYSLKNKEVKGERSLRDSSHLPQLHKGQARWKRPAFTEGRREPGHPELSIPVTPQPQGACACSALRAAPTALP
How it was run: as §1

OR8U1 (Homo sapiens) = OR8U1 (Homo sapiens) (UniProt Q8NH10)
OR8U1 (Homo sapiens), sequence (Q8NH10 whole entry): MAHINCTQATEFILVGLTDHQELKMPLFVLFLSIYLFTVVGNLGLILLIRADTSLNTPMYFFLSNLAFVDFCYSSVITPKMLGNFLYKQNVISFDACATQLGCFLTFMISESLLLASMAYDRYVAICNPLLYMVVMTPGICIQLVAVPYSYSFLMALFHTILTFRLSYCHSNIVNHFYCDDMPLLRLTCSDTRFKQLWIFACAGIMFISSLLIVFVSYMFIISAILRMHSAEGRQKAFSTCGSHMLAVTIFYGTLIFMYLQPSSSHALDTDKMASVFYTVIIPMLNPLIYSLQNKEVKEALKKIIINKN
How it was run: as §1

OR8U3 (Homo sapiens) = OR8U3 (Homo sapiens) (UniProt Q8NH85)
OR8U3 (Homo sapiens), sequence (Q8NH85 whole entry): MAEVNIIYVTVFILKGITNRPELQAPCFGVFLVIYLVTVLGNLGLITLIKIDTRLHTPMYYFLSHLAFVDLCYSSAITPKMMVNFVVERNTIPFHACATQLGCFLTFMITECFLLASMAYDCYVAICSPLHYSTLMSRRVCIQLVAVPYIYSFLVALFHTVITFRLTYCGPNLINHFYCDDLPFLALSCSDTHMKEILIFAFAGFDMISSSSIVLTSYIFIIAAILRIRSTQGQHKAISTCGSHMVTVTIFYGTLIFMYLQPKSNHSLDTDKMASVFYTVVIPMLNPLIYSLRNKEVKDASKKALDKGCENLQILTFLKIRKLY
How it was run: as §1

OR8U8 [1] = test system: OR8U8
How it was run: as §1
Target sequence in this assay (as listed by the source): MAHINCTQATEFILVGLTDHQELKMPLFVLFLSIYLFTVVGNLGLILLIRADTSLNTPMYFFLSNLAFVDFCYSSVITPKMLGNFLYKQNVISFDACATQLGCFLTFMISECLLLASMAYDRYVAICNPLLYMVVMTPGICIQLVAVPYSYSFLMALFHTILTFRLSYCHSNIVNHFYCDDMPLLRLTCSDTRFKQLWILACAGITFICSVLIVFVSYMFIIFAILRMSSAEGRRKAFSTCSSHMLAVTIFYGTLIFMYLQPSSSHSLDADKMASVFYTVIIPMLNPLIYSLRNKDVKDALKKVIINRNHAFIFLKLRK

OR8U8 [2] = test system: OR8U8; remark: listed apart in the source
How it was run: as §1
Target sequence in this assay (as listed by the source): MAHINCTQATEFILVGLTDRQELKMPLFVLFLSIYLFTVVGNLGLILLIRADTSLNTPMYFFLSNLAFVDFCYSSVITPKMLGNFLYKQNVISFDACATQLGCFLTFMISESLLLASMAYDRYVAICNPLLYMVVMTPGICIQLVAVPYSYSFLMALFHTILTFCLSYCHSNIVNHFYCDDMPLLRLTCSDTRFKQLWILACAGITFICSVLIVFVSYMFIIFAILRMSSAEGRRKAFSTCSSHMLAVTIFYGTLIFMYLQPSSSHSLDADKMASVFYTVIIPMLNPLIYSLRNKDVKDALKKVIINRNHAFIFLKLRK

OR8U9 (Homo sapiens) = OR8U9 (Homo sapiens) (UniProt P0C7N5)
OR8U9 (Homo sapiens), sequence (P0C7N5 whole entry): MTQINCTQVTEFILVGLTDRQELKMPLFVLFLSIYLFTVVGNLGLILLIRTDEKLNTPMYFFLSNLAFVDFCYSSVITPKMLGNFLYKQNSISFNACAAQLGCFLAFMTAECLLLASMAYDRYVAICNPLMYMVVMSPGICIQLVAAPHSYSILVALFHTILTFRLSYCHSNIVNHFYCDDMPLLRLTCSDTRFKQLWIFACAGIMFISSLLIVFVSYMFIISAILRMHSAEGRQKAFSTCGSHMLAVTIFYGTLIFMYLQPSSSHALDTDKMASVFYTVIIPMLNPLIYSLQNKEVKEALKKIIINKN
How it was run: as §1

OR8U9 T2A Q3H Q293R = test system: OR8U9 T2A Q3H Q293R
How it was run: as §1

OR8U9 = test system: OR8U9
OR8U9, sequence (as listed by the source): as the sequence (P0C7N5 whole entry) above, with Q293R counted along it
How it was run: as §1

OR9A2 (Homo sapiens) = OR9A2 (Homo sapiens) (UniProt Q8NGT5)
OR9A2 (Homo sapiens), sequence (Q8NGT5 whole entry): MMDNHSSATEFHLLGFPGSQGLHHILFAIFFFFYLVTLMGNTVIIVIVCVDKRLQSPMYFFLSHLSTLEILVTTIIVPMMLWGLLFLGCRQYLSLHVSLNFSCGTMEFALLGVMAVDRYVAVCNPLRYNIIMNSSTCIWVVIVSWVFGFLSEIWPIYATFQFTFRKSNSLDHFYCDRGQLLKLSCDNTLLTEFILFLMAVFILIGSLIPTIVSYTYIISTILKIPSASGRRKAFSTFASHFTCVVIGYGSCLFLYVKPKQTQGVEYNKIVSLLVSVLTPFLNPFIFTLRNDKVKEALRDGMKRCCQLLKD
How it was run: as §1

OR9A2 C304Y = test system: OR9A2 C304Y
OR9A2 C304Y, sequence (as listed by the source, stated change not applied): as the sequence (Q8NGT5 whole entry) above, with C304Y counted along it
How it was run: as §1

OR9A4 (Homo sapiens) = OR9A4 (Homo sapiens) (UniProt Q8NGU2)
OR9A4 (Homo sapiens), sequence (Q8NGU2 whole entry): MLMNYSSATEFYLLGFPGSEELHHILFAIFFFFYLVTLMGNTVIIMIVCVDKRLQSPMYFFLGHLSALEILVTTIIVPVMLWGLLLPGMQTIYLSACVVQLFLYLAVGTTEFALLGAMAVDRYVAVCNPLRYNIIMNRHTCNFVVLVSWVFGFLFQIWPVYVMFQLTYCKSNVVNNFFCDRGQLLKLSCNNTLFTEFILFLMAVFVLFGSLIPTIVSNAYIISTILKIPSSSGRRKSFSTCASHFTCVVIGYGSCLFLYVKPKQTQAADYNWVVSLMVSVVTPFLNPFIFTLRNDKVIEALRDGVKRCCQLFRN
How it was run: as §1

OR9G1 (Homo sapiens) = OR9G1 (Homo sapiens) (UniProt Q8NH87)
OR9G1 (Homo sapiens), sequence (Q8NH87 whole entry): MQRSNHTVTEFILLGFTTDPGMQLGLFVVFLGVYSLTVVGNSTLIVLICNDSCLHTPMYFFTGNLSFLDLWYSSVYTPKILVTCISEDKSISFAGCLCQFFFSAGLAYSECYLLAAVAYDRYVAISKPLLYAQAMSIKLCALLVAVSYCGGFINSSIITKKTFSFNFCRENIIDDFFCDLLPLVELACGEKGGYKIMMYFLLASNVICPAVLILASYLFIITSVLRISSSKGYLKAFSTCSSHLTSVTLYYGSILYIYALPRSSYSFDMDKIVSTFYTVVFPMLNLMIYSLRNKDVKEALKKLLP
How it was run: as §1

OR9G4 (Homo sapiens) = OR9G4 (Homo sapiens) (UniProt Q8NGQ1)
OR9G4 (Homo sapiens), sequence (Q8NGQ1 whole entry): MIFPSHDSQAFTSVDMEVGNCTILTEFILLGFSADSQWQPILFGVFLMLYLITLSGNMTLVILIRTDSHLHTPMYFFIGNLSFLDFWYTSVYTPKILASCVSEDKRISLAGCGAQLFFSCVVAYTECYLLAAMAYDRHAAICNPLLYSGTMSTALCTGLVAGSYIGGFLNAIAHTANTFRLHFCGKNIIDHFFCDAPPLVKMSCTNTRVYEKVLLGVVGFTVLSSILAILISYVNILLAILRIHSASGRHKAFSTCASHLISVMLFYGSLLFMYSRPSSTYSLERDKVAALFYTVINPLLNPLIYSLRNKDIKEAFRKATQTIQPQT
How it was run: as §1

OR9G4 H6Y N206D V222A = test system: OR9G4 H6Y N206D V222A
How it was run: as §1

OR9G4 N206D V222A = test system: OR9G4 N206D V222A
How it was run: as §1

OR8U8 (Homo sapiens) = OR8U8 (Homo sapiens) (UniProt P0C7N1)
OR8U8 (Homo sapiens), sequence (P0C7N1 whole entry): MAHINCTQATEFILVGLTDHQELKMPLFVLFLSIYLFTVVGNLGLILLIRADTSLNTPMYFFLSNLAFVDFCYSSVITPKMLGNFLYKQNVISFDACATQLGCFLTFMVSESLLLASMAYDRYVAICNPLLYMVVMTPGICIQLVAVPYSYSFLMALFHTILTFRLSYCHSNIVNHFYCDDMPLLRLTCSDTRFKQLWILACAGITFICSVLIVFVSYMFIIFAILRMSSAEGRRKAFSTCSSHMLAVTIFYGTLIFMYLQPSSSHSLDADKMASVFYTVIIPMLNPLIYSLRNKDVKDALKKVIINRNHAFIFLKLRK
How it was run: as §1

Measured: odorant receptor agonist call

OR8J3 E4V, sequence (as listed by the source): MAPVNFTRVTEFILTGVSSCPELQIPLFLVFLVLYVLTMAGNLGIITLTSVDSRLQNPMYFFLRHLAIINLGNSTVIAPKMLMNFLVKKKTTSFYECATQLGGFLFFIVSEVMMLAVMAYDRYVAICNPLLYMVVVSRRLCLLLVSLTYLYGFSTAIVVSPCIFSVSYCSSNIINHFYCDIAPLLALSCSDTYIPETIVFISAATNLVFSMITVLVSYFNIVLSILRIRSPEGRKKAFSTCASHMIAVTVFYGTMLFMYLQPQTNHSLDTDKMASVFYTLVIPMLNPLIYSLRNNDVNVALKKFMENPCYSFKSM

C=CCOC(=O)Cc1ccccc1
not listed: OR8U8 (Homo sapiens)
inactive: all other assays above

Cc1c([N+](=O)[O-])c(C)c([N+](=O)[O-])c(C(C)(C)C)c1[N+](=O)[O-]
not listed: OR8J3 E4V | OR8U8 [1] | OR8U8 [2] | OR8U9 T2A Q3H Q293R | OR8U9 | OR9A2 C304Y | OR9G4 H6Y N206D V222A | OR9G4 N206D V222A
inactive: all other assays above
